CHRM5 antagonist: CHRM5 antagonism in calcium assay; CHO-hM5 cells, Fluo-8 calcium fluorescence, ACh EC80; inhibition, % at 3 µM; hit rate 0.59% among 360,000; AID 624040;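 active means inhibition above a per-plate cutoff, the mean of that plate's test compounds plus 3 SD, cut at about 27% in these data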;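 further: 0% = acetylcholine EC80 with DMSO and 100% = DMSO without agonist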
CHRM4 agonist: agonists of human muscarinic M4 receptor (CHRM4); P08173; CHO-K1 hM4/Gqi5, Fluo-8 calcium fluorescence; vehicle 0%, full acetylcholine response 100%; activation, % at 3 µM; hit rate 0.14% among 360,000;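 active means activation above the run mean over all test wells plus 3 SD, cut at about 32% in these data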;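 further: peak over basal fluorescence ratio per well then scaled between controls; 0% = DMSO wells and 100% = acetylcholine at EC100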
Target sequence (P08173 whole entry, looked up): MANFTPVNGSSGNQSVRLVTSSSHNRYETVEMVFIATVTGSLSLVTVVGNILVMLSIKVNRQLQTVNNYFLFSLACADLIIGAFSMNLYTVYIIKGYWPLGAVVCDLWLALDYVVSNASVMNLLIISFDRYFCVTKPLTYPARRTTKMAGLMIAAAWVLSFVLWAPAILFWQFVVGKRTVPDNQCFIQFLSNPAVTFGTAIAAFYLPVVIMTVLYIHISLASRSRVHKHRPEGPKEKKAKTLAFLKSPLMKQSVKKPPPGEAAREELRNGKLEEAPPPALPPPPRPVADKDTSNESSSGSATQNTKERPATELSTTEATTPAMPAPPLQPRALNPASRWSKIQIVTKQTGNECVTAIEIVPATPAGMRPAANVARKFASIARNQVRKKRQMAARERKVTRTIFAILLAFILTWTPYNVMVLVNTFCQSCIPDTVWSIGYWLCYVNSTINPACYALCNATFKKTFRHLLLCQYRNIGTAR
M5 ag: CHRM5 agonism in calcium assay; P08912; CHO-K1 hM5 cells, Fluo-8 calcium fluorescence; 0% DMSO wells, 100% maximal acetylcholine response; activation, % at 3 µM; hit rate 0.19% among 360,000; AID 624037;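 active means activation above the run's mean over test compounds plus 3 SD, cut at about 23% in these data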;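 further: signal is peak over basal fluorescence ratio across the kinetic read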
CHRM4 PAM: positive allosteric modulators of human muscarinic M4 receptor. P08173. CHO-K1 hM4/Gqi5, Fluo-8 calcium fluorescence, ACh EC20; 0% = ACh EC20, 100% = maximal ACh. activation, % at 3 µM. hit rate 0.4% among 360,000. AID 624126;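 active means activation above its plate's cutoff, the mean activation of sample wells plus 3 SD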
CHRM4 antagonist: antagonists of human muscarinic M4 receptor (CHRM4). CHO-hM4 cells, ACh EC80, Fluo-8 calcium fluorescence. inhibition, % at 3 µM. hit rate 0.73% among 360,000;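 active means inhibition above its plate's cutoff, the mean inhibition of sample wells plus 3 SD, cut at about 27% in these data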;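 further: 0% = acetylcholine EC80 with DMSO and 100% = DMSO without agonist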
CHRM5 PAM: CHRM5 positive allosteric modulation; P08912; CHO-K1 hM5, Fluo-8 calcium, ACh EC20 PAM; 0% = ACh EC20, 100% = ACh EC100; activation, % at 3 µM; hit rate 0.3% among 360,000;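 active means activation above the run cutoff, the mean activation of all test compounds plus 3 SD, cut at about 18% in these data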
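System: CHO-K1 hM5 cells. Reagent: acetylcholine, EC20 level. Compound dosing: single dose, 3 µM nominal final test concentration. Timing: Post-acetylcholine fluorescence recording 140 s. Detection: Fluo-8 calcium fluorescence. Read-out: % activation, ACh-normalized. Benchmarks: ACh EC20 and EC100 wells. Repeats: singlicate, one well per test compound.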
Active calls of the source: *. A selection: hits, their analogues and other compounds. The true share with any hit is near 1.8%.

Results for CC(C)C[C@H]1CNC(=S)N1CC1CCN(CCC23CC4CC(CC(C4)C2)C3)CC1 ?
CHRM5 antagonist: 49*; CHRM4 agonist: 3; M5 ag: -3; CHRM4 PAM: -16; CHRM4 antagonist: 67*; CHRM5 PAM: -19

What do the screens show for `COC(=O)CCCCNC(=O)Nc1ccccc1`?
CHRM5 antagonist: 0; CHRM4 agonist: 1; M5 ag: 1; CHRM4 PAM: 6; CHRM4 antagonist: 7; CHRM5 PAM: 23*

How did N#Cc1ccc(OCC(O)CN2CCN(C(c3ccccc3)c3ccccc3)CC2)cc1 (configuration not stated) do in these assays?
CHRM5 antagonist: 37*; CHRM4 agonist: 0; M5 ag: -6; CHRM4 PAM: -19; CHRM4 antagonist: 32*; CHRM5 PAM: -18

How did CC[C@@H](C(=O)[C@@H](C)[C@@H](O)[C@H](C)CCc1ccc(C)c(O)c1C(=O)O)[C@H]1O[C@](CC)([C@H]2CC[C@](O)(CC)[C@H](C)O2)C[C@@H]1C do in these assays?
CHRM5 antagonist: 0; CHRM4 agonist: 72*; M5 ag: 27*; CHRM4 PAM: -11; CHRM4 antagonist: 5; CHRM5 PAM: -14

How did COc1ccc(S(=O)(=O)N2CCOCC2)cc1NC(=O)C1CCN(S(=O)(=O)c2ccc(Cl)cc2)CC1 do in these assays?
CHRM5 antagonist: 8; CHRM4 agonist: 1; M5 ag: 4; CHRM4 PAM: 2; CHRM4 antagonist: -5; CHRM5 PAM: -10

How did CC1(OC(=O)C2CCCC2)C(=O)C=C2C=C(c3ccsc3)N(C3CCCC3)C=C2C1=O (configuration not stated) do in these assays?
CHRM5 antagonist: 1; CHRM4 agonist: 1; M5 ag: 39*; CHRM4 PAM: 6; CHRM4 antagonist: -7; CHRM5 PAM: -8

What do the screens show for `C=CCN(C(=O)c1csnn1)C(C(=O)NC1CCCC1)c1ccc(Cl)cc1` (configuration not stated)?
CHRM5 antagonist: 15; CHRM4 agonist: 2; M5 ag: -4; CHRM4 PAM: -2; CHRM4 antagonist: -1; CHRM5 PAM: -6

What do the screens show for `CCOP(=O)(OCC)C(Nc1ccccc1)c1cccnc1` (configuration not stated)?
CHRM5 antagonist: -1; CHRM4 agonist: 1; M5 ag: 1; CHRM4 PAM: -2; CHRM4 antagonist: -12; CHRM5 PAM: 2

Results for O=C(Cn1ncc2c([nH]c3ccccc32)c1=O)NCCc1ccc(Cl)cc1 ?
CHRM5 antagonist: 8; CHRM4 agonist: 1; M5 ag: -1; CHRM4 PAM: -3; CHRM4 antagonist: 4; CHRM5 PAM: -5

How did NS(=O)(=O)c1cccc(NC(=O)c2ccccc2NS(=O)(=O)c2ccc(F)cc2)c1 do in these assays?
CHRM5 antagonist: 0; CHRM4 agonist: -1; M5 ag: -2; CHRM4 PAM: 1; CHRM4 antagonist: -3; CHRM5 PAM: 2

What do the screens show for `CCOC(=O)C1CCc2c(ccc3ccccc23)N1CCC#N` (configuration not stated)?
CHRM5 antagonist: 29*; CHRM4 agonist: 1; M5 ag: -1; CHRM4 PAM: 7; CHRM4 antagonist: -13; CHRM5 PAM: -5

What do the screens show for `CCc1ccc(/C=N/n2c(C3CCCCC3)n[nH]c2=S)cc1`?
CHRM5 antagonist: 12; CHRM4 agonist: 16; M5 ag: -1; CHRM4 PAM: -8; CHRM4 antagonist: 12; CHRM5 PAM: -4

Results for CCC(=O)Nc1ccc(C(=O)CSc2nc3ccccc3cc2CC)cc1 ?
CHRM5 antagonist: -3; CHRM4 agonist: 2; M5 ag: 2; CHRM4 PAM: 7; CHRM4 antagonist: -3; CHRM5 PAM: -2

How did O=C(Nc1ccccc1)c1ccc(CN2CCC(Cc3ccccc3)CC2)cc1 do in these assays?
CHRM5 antagonist: 10; CHRM4 agonist: 2; M5 ag: -8; CHRM4 PAM: -16; CHRM4 antagonist: 32*; CHRM5 PAM: -13

Results for COc1ccc(CC(=O)NC(C)c2nnc(SCCC(=O)Nc3ccccc3)n2C)cc1 (configuration not stated) ?
CHRM5 antagonist: -10; CHRM4 agonist: 1; M5 ag: 4; CHRM4 PAM: 12; CHRM4 antagonist: 11; CHRM5 PAM: 18*
